Source: ChEMBL document CHEMBL4706596, “Synthesis, biological evaluation, in silico modeling and crystallization of novel small monocationic molecules with potent antiproliferative activity by dual mechanism” (Eur J Med Chem, 2020)

Legend:
[1] = Inhibition of [methyl-14C]choline uptake in human HepG2 cells at 10 uM incubated for 10 mins followed by removal of medium containing compound and subsequent addition of [methyl-14C]choline measured after 5 mins relative to control; format: functional; settings: HepG2, 10 min
Procedure, shortened: (§1)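 Cells at 200,000/well were incubated for 10 min at 37 °C in medium with or without CKα1 inhibitor. The medium was then removed and cells were exposed to [methyl-¹⁴C]choline (31 Ci/mol) for 5 min at 37 °C. Uptake was stopped by aspiration and two ice-cold PBS washes containing choline. Inhibition is expressed as % of untreated control.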

Choline kinase alpha [2] = target: T1, Choline kinase alpha (Homo sapiens, UniProt P35790); test: Binding affinity to human CKalpha1 assessed as dissociation constant by spectroflurometry
Procedure, shortened: (§2)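 Purified human CK (cloned as reported earlier) at 1 µM was titrated with compound in 25 mM Tris, 150 mM NaCl, pH 7.5 at 25 °C. Compound ranges were 0.1–10 µM for CKα1 and 0.5–200 µM for CKβ. Tryptophan quenching was read with excitation at 280 nm, emission 300–400 nm and 5 nm slits. DMSO-matched controls were run, and Kd was fitted to a single-site model. Results are given as mean ± SD.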
Target sequence in this assay (P35790 whole entry): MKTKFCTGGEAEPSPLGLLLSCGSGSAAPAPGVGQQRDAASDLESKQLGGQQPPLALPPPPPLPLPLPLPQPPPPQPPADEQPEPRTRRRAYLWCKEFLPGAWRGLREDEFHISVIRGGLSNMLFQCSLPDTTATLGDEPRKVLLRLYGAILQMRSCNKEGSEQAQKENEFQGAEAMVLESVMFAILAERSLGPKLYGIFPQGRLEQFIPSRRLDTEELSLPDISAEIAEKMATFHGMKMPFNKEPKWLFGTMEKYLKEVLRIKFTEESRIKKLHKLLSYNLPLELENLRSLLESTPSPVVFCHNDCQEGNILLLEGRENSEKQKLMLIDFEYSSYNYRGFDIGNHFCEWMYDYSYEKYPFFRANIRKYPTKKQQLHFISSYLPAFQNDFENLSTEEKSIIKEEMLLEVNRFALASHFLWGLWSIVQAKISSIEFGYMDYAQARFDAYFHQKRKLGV

HT-29 [3] = test: Induction of mitochondrial membrane potential loss in human HT-29 cells measured for 48 hrs by JC1 staining based flow cytometry analysis; format: functional, cell-based; settings: dose 2.5-5 µM
Procedure, shortened: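 Cells were treated with compound, then stained with the fluorescent dye JC-1. Loss of mitochondrial membrane potential was monitored by flow cytometry.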

HT-29 [4] = test: Induction of cell cycle arrest in human HT-29 cells assessed as accumulation at G2/M phase at 2.5 uM incubated for 24 hrs by PI staining based flowcytometry analysis (reference value: 12.40 %); format: functional
HeLa [5] = test: Induction of apoptosis in human HeLa cells at 2.5 to 5 uM by annexin V-FITC and PI staining based flowcytometry analysis; format: functional, cell-based; settings: dose 2.5-5 µM, time 24-48 hrs, TDE = time-dependent effect
Procedure, shortened: (§3)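 Treated cells were collected at different times, dual-stained with annexin V-FITC (phosphatidylserine exposure) and propidium iodide (DNA), and analysed by bi-parametric flow cytometry.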

HeLa [6] = test: Induction of cell cycle arrest in human HeLa cells assessed as accumulation at S phase at 1 uM incubated for 24 hrs by PI staining based flowcytometry analysis (reference value: 32.30 %); format: functional
HT-29 [7] = test: Induction of cell cycle arrest in human HT-29 cells assessed as accumulation at S phase at 1 uM incubated for 24 hrs by PI staining based flowcytometry analysis (reference value: 27.40 %); format: functional
HT-29 [8] = test: Induction of cell cycle arrest in human HT-29 cells assessed as accumulation at G2/M phase at 1 uM incubated for 24 hrs by PI staining based flowcytometry analysis (reference value: 12.40 %); format: functional
Choline kinase alpha [9] = target: T1, Choline kinase alpha; test: (§4) Inhibition of human CKalpha1 assessed as reduction in 14C incorporation from [methyl-14C]choline to phosphatidylcholine at 10 uM using [methyl-14C]choline as substrate preincubated for 5 mins in presence of ATP and MgCl2 followed by substrate addition and measured after 10 mins by liquid scintillation counting method relative to control; settings: time 15.0 min
Procedure, shortened: (§5)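 Purified human CKα1 (20 ng) in 100 mM Tris pH 8.5 with 10 mM MgCl₂ and 10 mM ATP, DMSO ≤0.1%, was preincubated 5 min at 37 °C. Reaction was started with 1 mM [methyl-¹⁴C]choline (4500 dpm/nmol), run 10 min at 37 °C and stopped in boiling water. Product was separated by silica TLC, scraped and scintillation-counted against DMSO controls. At least three experiments were run; IC50 was obtained from sigmoidal dose-response fits.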
Target sequence in this assay (P35790 whole entry, looked up): as the sequence (P35790 whole entry) above

HT-29 [10] = test: Induction of cell cycle arrest in human HT-29 cells assessed as accumulation at G0/G1 phase at 2.5 uM incubated for 24 hrs by PI staining based flowcytometry analysis (reference value: 60.20 %); format: functional
CCRF-CEM = test: Antiproliferative activity against human CCRF-CEM cells assessed as inhibition of cell proliferation incubated for 72 hrs by MTT assay; format: functional
Procedure, shortened: (§6)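 Cells seeded at 8 × 10³/well and held 18 h at 37 °C, 5% CO₂. Medium then replaced with compound at several concentrations for 72 h at 37 °C, followed by MTT viability read-out. GI50 is taken against cells given the maximum DMSO (0.25%), which is set as 100% viability. Dose-response curves come from at least three independent experiments run in triplicate and are reported as mean ± SE.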

HT-29 [11] = test: Induction of cell cycle arrest in human HT-29 cells assessed as increase accumulation of G0/G1 phase incubated for 24 hrs by PI staining based flowcytometry analysis; settings: dose 1-2.5 µM
HT-29 [12] = test: Induction of cell cycle arrest in human HT-29 cells assessed as accumulation at S phase at 2.5 uM incubated for 24 hrs by PI staining based flowcytometry analysis (reference value: 27.40 %); format: functional
HeLa [13] = test: Induction of cell cycle arrest in human HeLa cells assessed as accumulation at G2/M phase at 1 uM incubated for 24 hrs by PI staining based flowcytometry analysis (reference value: 10.7 %); format: functional
[14] = Inhibition of [methyl-14C]choline uptake in human HT-29 cells at 30 uM incubated for 10 mins followed by removal of medium containing compound and subsequent addition of [methyl-14C]choline measured after 5 mins relative to control; format: functional; settings: HT-29, 10 min; procedure, shortened: as §1
HT-29 [15] = test: Induction of apoptosis in human HT-29 cells at 2.5 to 5 uM by annexin V-FITC and PI staining based flowcytometry analysis; format: functional, cell-based; settings: dose 2.5-5 µM, time 24-48 hrs, TDE = time-dependent effect; procedure, shortened: as §3
HT-29 [16] = test: Antiproliferative activity against human HT-29 cells assessed as inhibition of cell proliferation incubated for 72 hrs by MTT assay; format: functional; procedure, shortened: as §6
HT-29 [17] = test: Induction of apoptosis in human HT-29 cells measured for 48 hrs by annexin V-FITC and PI staining based flowcytometry analysis; format: functional, cell-based; settings: dose 2.5-5 µM; procedure, shortened: as §3
HeLa [18] = test: Induction of cell cycle arrest in human HeLa cells assessed as accumulation at G0/G1 phase at 1 uM incubated for 24 hrs by PI staining based flowcytometry analysis (reference value: 57 %); format: functional
[19] = target: Choline/ethanolamine kinase (Homo sapiens, UniProt Q9Y259); test: Binding affinity to human CKbeta assessed as dissociation constant by spectroflurometry; procedure, shortened: as §2
Choline/ethanolamine kinase, sequence (Q9Y259 whole entry): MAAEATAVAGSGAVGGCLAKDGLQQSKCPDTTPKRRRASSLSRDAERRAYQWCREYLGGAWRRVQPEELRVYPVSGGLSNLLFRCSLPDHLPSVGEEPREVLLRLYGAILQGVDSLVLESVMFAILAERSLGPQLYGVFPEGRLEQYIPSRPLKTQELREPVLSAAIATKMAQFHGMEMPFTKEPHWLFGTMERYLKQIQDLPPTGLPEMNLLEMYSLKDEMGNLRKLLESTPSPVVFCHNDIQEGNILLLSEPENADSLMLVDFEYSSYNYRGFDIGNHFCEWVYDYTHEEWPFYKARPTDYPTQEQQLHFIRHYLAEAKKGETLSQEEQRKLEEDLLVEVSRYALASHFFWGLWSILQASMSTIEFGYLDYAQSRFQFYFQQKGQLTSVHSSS

HeLa [20] = test: Induction of mitochondrial membrane potential loss in human HeLa cells by JC1 staining based flow cytometry analysis; settings: dose 2.5-5 µM
[21] = Inhibition of [methyl-14C]choline uptake in human HT-29 cells at 10 uM incubated for 10 mins followed by removal of medium containing compound and subsequent addition of [methyl-14C]choline measured after 5 mins relative to control; format: functional; settings: HT-29, 10 min; procedure, shortened: as §1
Choline kinase alpha [22] = target: T1, Choline kinase alpha; test: as §4, with “at 30” for “at 10”; settings: time 15.0 min; procedure, shortened: as §5
Target sequence in this assay (P35790 whole entry, looked up): as the sequence (P35790 whole entry) above

Choline kinase alpha [23] = target: T1, Choline kinase alpha; test: as §4, with “[…]” for “phosphatidylcholine at 10 uM”; procedure, shortened: as §5
Target sequence in this assay (P35790 whole entry): as above

HeLa [24] = test: Induction of cell cycle arrest in human HeLa cells assessed as accumulation at S phase at 2.5 uM incubated for 24 hrs by PI staining based flowcytometry analysis (reference value: 32.30 %); format: functional
HT-29 [25] = test: Induction of cell cycle arrest in human HT-29 cells assessed as accumulation at G0/G1 phase at 1 uM incubated for 24 hrs by PI staining based flowcytometry analysis (reference value: 60.20 %); format: functional
HeLa [26] = test: Induction of cell cycle arrest in human HeLa cells assessed as accumulation at G0/G1 phase at 2.5 uM incubated for 24 hrs by PI staining based flowcytometry analysis (reference value: 57 %); format: functional
HeLa [27] = test: Induction of apoptosis in human HeLa cells measured for 48 hrs by annexin V-FITC and PI staining based flowcytometry analysis; format: functional, cell-based; settings: dose 2.5-5 µM; procedure, shortened: as §3
HeLa [28] = test: Antiproliferative activity against human HeLa cells assessed as inhibition of cell proliferation incubated for 72 hrs by MTT assay; format: functional; procedure, shortened: as §6
HeLa [29] = test: Induction of cell cycle arrest in human HeLa cells assessed as accumulation at G2/M phase at 2.5 uM incubated for 24 hrs by PI staining based flowcytometry analysis (reference value: 10.70 %); format: functional
[30] = Inhibition of [methyl-14C]choline uptake in human HepG2 cells at 30 uM incubated for 10 mins followed by removal of medium containing compound and subsequent addition of [methyl-14C]choline measured after 5 mins relative to control; format: functional; settings: HepG2, 10 min; procedure, shortened: as §1
RS4-11 = test: Antiproliferative activity against human RS4-11 cells assessed as inhibition of cell proliferation incubated for 72 hrs by MTT assay; format: functional; procedure, shortened: as §6
Homo sapiens = species on record: Homo sapiens; test: Selectivity index, ratio of Kd for human CKbeta to Kd for human CKalpha1

Kd (Choline kinase alpha [2]): 370 nM
inhibition (Choline kinase alpha [9]): 74.4%
GI50 (CCRF-CEM): 150 nM
GI50 (HT-29 [16]): 90 nM
Kd [19]: 63000 nM
inhibition (Choline kinase alpha [22]): 94.4%
IC50 (Choline kinase alpha [23]): 6740 nM
GI50 (HeLa [28]): 360 nM
GI50 (RS4-11): 60 nM
Ratio (Homo sapiens): 171
SMILES: Clc1ccc2c(N3CCCCCC3)cc[n+](Cc3ccc(-c4ccccc4)cc3)c2c1.[Br-]
inhibition at 10 µM [1]: 88.2%
Activity (HT-29 [3]): Dose-dependent effect
Activity (HT-29 [4]): 7.9%
Activity (HeLa [5]): Tde
Activity (HeLa [6]): 25.23%
Activity (HT-29 [7]): 5.1%
Activity (HT-29 [8]): 6.9%
Activity (HT-29 [10]): 86.3%
Activity (HT-29 [11]): Dose-dependent effect
Activity (HT-29 [12]): 5.8%
Activity (HeLa [13]): 7.31%
inhibition at 30 µM [14]: 96.7%
Activity (HT-29 [15]): Tde
Activity (HT-29 [17]): Dose-dependent effect
Activity (HeLa [18]): 67.47%
Activity (HeLa [20]): Dose-dependent effect
inhibition at 10 µM [21]: 86.9%
Activity (HeLa [24]): 27.31%
Activity (HT-29 [25]): 88%
Activity (HeLa [26]): 66.27%
Activity (HeLa [27]): Dose-dependent effect
Activity (HeLa [29]): 4.5%
inhibition at 30 µM [30]: 95.5%
